From ChEMBL document CHEMBL2010709, “Pinophilins A and B, inhibitors of mammalian A-, B-, and Y-family DNA polymerases and human cancer cell proliferation” (J Nat Prod, 2012)
Calls of active or inactive are those of the source. No cut-off for these calls is given here.

Tests used:
Oryza sativa = assay: Inhibition of rice cv. Nipponbare recombinant C-terminal-His6-tagged DNA polymerase lambda expressed in Escherichia coli assessed as inhibition of incorporation of dTTP into activated DNA primer after 60 mins
BALL-1 = assay: Cell cycle arrest in human BALL-1 cells assessed as accumulation at S-phase at GI50 by tritiated thymidine incorporation assay; type: functional, cell-based
[1] = Inhibition of T7 RNA polymerase assessed as inhibition of incorporation of [3H]UTP after 30 mins by liquid scintillation counting; design: species or system Escherichia phage T7
DNA polymerase kappa = target: T1, DNA polymerase kappa (Homo sapiens, UniProt Q9UBT6); assay: Inhibition of human C-terminal-His6-tagged DNA polymerase kappa expressed in Escherichia coli assessed as inhibition of incorporation of dTTP into poly(dA)/oligo(dT)18 after 60 mins
T1 sequence (Q9UBT6 whole entry): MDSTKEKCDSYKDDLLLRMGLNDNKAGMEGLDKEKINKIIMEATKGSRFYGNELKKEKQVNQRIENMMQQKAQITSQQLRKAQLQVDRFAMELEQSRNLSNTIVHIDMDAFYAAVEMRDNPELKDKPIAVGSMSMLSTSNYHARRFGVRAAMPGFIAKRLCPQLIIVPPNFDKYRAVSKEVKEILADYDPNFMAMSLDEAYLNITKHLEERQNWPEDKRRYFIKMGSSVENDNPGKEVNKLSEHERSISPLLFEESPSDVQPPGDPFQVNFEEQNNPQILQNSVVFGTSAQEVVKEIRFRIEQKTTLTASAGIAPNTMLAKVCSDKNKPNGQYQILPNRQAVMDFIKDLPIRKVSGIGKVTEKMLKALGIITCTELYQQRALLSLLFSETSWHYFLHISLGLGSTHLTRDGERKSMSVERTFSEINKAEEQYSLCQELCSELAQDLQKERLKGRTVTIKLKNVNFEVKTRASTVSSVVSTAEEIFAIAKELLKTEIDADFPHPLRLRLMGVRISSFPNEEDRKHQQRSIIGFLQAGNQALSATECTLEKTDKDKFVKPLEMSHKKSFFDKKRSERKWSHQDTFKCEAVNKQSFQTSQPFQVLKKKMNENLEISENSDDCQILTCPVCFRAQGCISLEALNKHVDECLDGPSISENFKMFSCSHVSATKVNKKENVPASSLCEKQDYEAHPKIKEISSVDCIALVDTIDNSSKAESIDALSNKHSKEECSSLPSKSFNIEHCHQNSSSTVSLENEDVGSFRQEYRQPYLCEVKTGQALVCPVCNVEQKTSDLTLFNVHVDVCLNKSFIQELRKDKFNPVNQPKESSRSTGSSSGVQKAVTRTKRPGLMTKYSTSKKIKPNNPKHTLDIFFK
In short: (§1)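 Compound in DMSO was sonicated for 30 s, then held with enzyme (0.05 units final) at 0 °C for 10 min in 50 mM Tris-HCl pH 7.5, 1 mM DTT, 50% glycerol, 0.1 mM EDTA. The mixture was added to the standard reaction mix with poly(dA)/oligo(dT)18 (A/T = 2/1) and dTTP, 37 °C, 60 min. Activity was relative to no-inhibitor control; mean ± SE, three independent experiments.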

[2] = target: Human immunodeficiency virus type 1 reverse transcriptase (Human immunodeficiency virus 1, UniProt Q72547); assay: Inhibition of HIV-1 reverse transcriptase assessed as inhibition of incorporation of dTTP into poly(rA)/oligo(dT)18 after 60 mins
In short: (§2)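 Enzyme (0.05 units) was preincubated with compound in DMSO at 0 °C for 10 min in Tris-HCl pH 7.5/DTT/glycerol/EDTA buffer, then reacted at 37 °C for 60 min. Substrates were poly(rA)/oligo(dT)18 (A/T = 2/1) plus dTTP for HIV-1 RT, and oligo(dT)18 (3′-OH) primer plus dTTP for calf thymus TdT. Activity was relative to uninhibited control; mean ± SE of three experiments.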

[3] = target: Inosine-5'-monophosphate dehydrogenase 2 (Mus musculus, UniProt P24547); assay: Inhibition of mouse IMP dehydrogenase 2
DNA polymerase iota = target: T2, DNA polymerase iota (Mus musculus, UniProt Q6R3M4); assay: Inhibition of mouse recombinant C-terminal-His6-tagged DNA polymerase iota assessed as inhibition of incorporation of dTTP into poly(dA)/oligo(dT)18 after 60 mins; in short: as §1
T2 sequence (Q6R3M4 whole entry): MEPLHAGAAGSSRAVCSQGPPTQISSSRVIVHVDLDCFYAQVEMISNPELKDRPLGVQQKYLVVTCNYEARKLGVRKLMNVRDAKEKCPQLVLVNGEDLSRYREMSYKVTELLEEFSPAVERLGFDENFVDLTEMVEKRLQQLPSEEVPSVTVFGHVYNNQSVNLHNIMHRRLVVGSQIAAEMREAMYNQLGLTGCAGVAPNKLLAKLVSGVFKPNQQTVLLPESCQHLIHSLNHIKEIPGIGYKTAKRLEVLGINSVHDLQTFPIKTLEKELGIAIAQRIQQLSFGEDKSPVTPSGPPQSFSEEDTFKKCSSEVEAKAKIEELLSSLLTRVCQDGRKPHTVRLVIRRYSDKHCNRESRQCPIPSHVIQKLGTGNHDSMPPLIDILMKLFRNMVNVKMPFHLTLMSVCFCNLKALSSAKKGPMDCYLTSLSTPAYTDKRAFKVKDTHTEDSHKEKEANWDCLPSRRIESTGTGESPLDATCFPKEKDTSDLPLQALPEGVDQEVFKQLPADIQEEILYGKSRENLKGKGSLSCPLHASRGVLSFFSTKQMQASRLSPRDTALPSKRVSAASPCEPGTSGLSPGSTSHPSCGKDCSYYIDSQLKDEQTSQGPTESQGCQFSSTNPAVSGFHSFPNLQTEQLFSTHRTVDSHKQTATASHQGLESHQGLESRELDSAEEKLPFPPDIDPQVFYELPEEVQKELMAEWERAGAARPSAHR

[4] = target: DNA polymerase eta (Homo sapiens) (UniProt Q9Y253); assay: Inhibition of C-terminal-His6-tagged human pol eta expressed in Escherichia coli assessed as inhibition of incorporation of dTTP into poly(dA)/oligo(dT)18 after 60 mins
Thermus aquaticus = assay: Inhibition of Thermus aquaticus DNA polymerase assessed as inhibition of incorporation of dTTP into activated DNA primer after 60 mins
[5] = Growth inhibition of HUVEC cells after 72 hrs by WST-1 assay; type: cell-based; settings: human
In short: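 Normal cells (HDF, HUVEC) were grown in Eagle's MEM with 4.5 g/L glucose, 10% FCS, 5 mM L-glutamine and penicillin/streptomycin, 37 °C, 5% CO2. Cells were seeded at 1 × 10^4 per well, cultured 12 h, then exposed to compound (0.5% DMSO final) for 72 h. Viability was read by WST-1 at 450/630 nm. GI50 given as mean ± SE of five experiments.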

[6] = target: DNA nucleotidylexotransferase (Bos taurus, UniProt P06526); assay: Inhibition of calf TdT assessed as inhibition of incorporation of dTTP into oligo(dT)18(3'OH) after 60 mins; in short: as §2
Deoxyribonuclease-1 = Deoxyribonuclease-1 (Bos taurus, UniProt P00639); assay: Inhibition of bovine deoxyribonuclease 1 using [3H]-labelled DNA after 30 mins by agarose gel electrophoresis
Sequence of Deoxyribonuclease-1 (P00639 whole entry): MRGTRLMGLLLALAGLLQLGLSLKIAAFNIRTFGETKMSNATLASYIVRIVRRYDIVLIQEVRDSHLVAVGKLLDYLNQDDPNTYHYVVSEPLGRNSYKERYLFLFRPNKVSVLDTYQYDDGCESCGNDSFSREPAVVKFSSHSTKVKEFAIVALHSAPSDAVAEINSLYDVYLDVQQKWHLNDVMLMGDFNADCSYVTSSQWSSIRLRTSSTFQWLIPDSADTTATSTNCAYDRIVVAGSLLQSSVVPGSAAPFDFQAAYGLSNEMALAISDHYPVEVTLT

Sequence of DNA polymerase eta (Homo sapiens) (Q9Y253 whole entry, looked up): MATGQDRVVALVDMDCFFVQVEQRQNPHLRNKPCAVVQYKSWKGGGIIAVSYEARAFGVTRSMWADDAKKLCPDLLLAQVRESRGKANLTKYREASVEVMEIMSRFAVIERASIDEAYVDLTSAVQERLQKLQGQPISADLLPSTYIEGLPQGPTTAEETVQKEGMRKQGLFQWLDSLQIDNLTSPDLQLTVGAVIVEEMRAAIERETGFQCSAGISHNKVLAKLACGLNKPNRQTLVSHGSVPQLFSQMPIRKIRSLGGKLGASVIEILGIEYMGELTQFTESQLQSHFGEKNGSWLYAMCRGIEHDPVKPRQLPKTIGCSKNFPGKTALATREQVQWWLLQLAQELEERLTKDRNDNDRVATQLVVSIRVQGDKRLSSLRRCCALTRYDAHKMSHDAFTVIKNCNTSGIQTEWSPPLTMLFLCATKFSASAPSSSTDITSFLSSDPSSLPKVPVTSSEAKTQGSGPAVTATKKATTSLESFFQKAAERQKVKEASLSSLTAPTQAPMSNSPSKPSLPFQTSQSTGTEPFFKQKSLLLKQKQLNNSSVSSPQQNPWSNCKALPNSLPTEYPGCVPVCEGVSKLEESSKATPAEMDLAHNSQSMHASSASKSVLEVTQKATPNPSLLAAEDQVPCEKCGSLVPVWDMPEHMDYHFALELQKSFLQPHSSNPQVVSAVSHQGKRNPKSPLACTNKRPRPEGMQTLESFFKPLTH
Sequence of DNA nucleotidylexotransferase (P06526 whole entry): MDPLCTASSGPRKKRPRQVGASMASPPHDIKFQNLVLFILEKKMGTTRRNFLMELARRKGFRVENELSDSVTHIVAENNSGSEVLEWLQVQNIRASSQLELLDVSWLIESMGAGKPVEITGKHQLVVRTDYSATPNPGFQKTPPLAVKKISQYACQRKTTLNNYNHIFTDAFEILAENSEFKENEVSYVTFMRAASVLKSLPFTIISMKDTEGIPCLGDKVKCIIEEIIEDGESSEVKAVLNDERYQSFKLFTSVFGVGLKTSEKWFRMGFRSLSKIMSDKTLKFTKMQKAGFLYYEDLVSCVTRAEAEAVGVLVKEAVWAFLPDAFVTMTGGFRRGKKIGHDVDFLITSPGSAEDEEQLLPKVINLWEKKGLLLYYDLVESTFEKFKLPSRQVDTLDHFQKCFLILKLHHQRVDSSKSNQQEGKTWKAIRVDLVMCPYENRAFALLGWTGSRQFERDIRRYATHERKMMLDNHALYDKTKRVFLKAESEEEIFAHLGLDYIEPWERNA
Sequence of Inosine-5'-monophosphate dehydrogenase 2 (P24547 whole entry): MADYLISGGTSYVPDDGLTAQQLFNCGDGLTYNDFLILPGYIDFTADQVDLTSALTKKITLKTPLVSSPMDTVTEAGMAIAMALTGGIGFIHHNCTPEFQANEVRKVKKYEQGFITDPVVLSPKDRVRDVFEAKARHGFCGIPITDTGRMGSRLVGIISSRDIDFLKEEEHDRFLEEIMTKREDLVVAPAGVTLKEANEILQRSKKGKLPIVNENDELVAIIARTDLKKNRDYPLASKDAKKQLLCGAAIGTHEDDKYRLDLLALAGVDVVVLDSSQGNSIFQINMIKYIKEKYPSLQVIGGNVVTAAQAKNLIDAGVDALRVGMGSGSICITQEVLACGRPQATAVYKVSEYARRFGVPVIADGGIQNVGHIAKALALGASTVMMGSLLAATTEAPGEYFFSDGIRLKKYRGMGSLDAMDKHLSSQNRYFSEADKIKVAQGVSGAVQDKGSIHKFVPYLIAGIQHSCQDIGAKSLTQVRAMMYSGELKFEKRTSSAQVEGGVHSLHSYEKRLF

| Structure (SMILES) | inhibition (Oryza sativa) | Activity (BALL-1) | IC50 [1] [µM] | IC50 (DNA polymerase kappa) [µM] | IC50 [2] [µM] | IC50 [3] [µM] | IC50 (DNA polymerase iota) [µM] | IC50 [4] [µM] | inhibition (Thermus aquaticus) | GI50 at 72 h [5] [µM] | IC50 [6] [µM] | IC50 (Deoxyribonuclease-1) [µM] |
| --- | --- | --- | --- | --- | --- | --- | --- | --- | --- | --- | --- | --- |
| C/C=C/C1=CC2=CC(=O)[C@@](C)(O)[C@@H](OC(=O)c3c(C)cc(O)cc3O)[C@@H]2CO1 | inactive | Active | > 200 | 59.8 | > 200 | > 200 | 63.8 | 63.1 | inactive | > 200 | > 200 | > 200 |
| C/C=C/C1=CC2=CC(=O)[C@@](C)(OC(=O)c3c(C)cc(O)cc3O)[C@@H](O)[C@@H]2CO1 [PINOPHILIN A] | inactive | Active | > 200 | 48.6 | > 200 | > 200 | 50.2 | 50.9 | inactive | > 200 | > 200 | > 200 |
| Cc1cc(O)cc(O)c1C(=O)O[C@H]1[C@@H]2COC(/C=C/CO)=CC2=CC(=O)[C@@]1(C)O [PINOPHILIN B] | inactive | Active | > 200 | 88.9 | > 200 | > 200 | 91 | 92.1 | inactive | > 200 | > 200 | > 200 |
